Bioassay records from PubChem.
In the library only some 4.9% were active in any assay of this set; here they are far more common.
STAT3 act: IL-6 driven STAT3 reporter potentiators, primary screen, U3A cells, luciferase, luminescence, MLSCN library; IL-6 STAT3-luciferase reporter; 100% = signal with IL-6 EC80 alone; activation (% of control), % at 5.6 µM; 190,000 compounds, 0.91% hits; AID 871, 2007;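 active = activation above the screen-wide mean of compound activation plus 3 SD, cut at about 130% in these data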
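System – human U3A cells carrying STAT3-luciferase construct · Probe or stimulus – Interleukin-6, 33 ng/mL · Schedule – compound 1 h, then IL-6 6 h at 37 °C · Signal – luminescence from STAT3-driven luciferase reporter · Evaluation – percent of IL-6-only median luminescence · Benchmarks – IL-6-only high control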
NF-kB expr up: activators of NF-kB expression in neurons, primary screen, cell-based, HTS; 190,000 compounds, 1.6% hits; fold change at 12.5 µM; human neuronal cells, NF-kB reporter expression; active compounds read high; in the data active = fold change above about 3.3
STAT1 activator: STAT1 signaling activators, primary screen, cell-based, HTS, luciferase reporter; NIH 3T3 STAT1-luciferase reporter, IFN-gamma, luminescence; 100% = IFN-gamma alone, no compound; activation (% of control), % at 5.5 µM; 200,000 compounds, 2.6% hits; AID 932, 2007;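 active = activation above the screen-wide mean activation plus 3 SD, cut at about 130% in these data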
STAT1 inh: STAT1 signaling inhibitors, primary screen, cell-based, HTS, luciferase reporter. NIH 3T3 STAT1-luciferase reporter, IFN-gamma, luminescence. inhibition, % at 5.5 µM. 200,000 compounds, 0.35% hits. AID 920, 2007;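 active = inhibition above a set limit, the mean inhibition across all tested compounds plus 3 SD, cut at about 34% in these data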
APP 5'UTR act: activators of APP 5'UTR luciferase reporter, primary screen, SH-SY5Y cells | 190,000 compounds, 1% hits | activation, % at 2 µM | SH-SY5Y APP 5'UTR luciferase reporter, luminescence; zero percent = DMSO vehicle wells;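 active = activation above a set limit, based on mean plus 3 SD of controls, cut at about 140% in these data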
STAT3 inh-1: IL-6 driven STAT3 reporter inhibitors, primary screen, U3A cells, luciferase, luminescence, MLSCN library; IL-6 STAT3-luciferase reporter; host cell line lacks STAT1; inhibition, % at 5.5 µM; 190,000 compounds, 0.89% hits; AID 862, 2007;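 active = inhibition above the mean inhibition across all screened compounds plus 3 SD, cut at about 44% in these data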
STAT3 inh-2: STAT3 reporter inhibitors, retest of hits, confirmation, U3A cells, luciferase, luminescence. inhibition, % at 5.7 µM. IL-6 STAT3 luciferase reporter; cell line lacks STAT1. shares compounds with STAT3 inh-1. 1,200 compounds, 45% hits;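 active = inhibition above the hit cutoff computed for the primary STAT3 screen, cut at about 44% in these data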
NFkB inh STAT3ct: NF-kB reporter inhibitors in human cells, confirmation, counter-screen for STAT3 inhibitor project, cell-based, HEK293T, luciferase, TNF-alpha stimulus | AID 1308, 2008 | shares compounds with STAT3 inh-1 | 1,200 compounds, 36% hits | inhibition, % at 5.7 µM | TNF-alpha induced;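 active = inhibition above the mean of solvent-only control wells plus 3 SD, cutoff set per campaign, cut at about 13% in these data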
STAT1 inh 2: STAT1 reporter inhibitors, IFN-gamma induced, confirmation, counter-screen for STAT3 inhibitor project, cell-based, NIH 3T3, luciferase luminescence; shares compounds with STAT3 inh-1; NIH 3T3 STAT1-luciferase reporter; inhibition, % at 5.7 µM; 1,200 compounds, 27% hits; AID 1317, 2008;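 active = inhibition above the mean plus 3 SD of solvent-only control wells, limit set per screening run, cut at about 16% in these data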
Hits are given with their value.

Screening O=C(COC(=O)CC12CC3CC(CC(C3)C1)C2)Nc1cccnc1Cl returned STAT3 act inactive, NF-kB expr up inactive, STAT1 activator inactive, STAT1 inh inactive, APP 5'UTR act inactive and STAT3 inh-1 inactive.
For COC1=C(Nc2ccc(C)cc2)C(=O)c2ccccc2C1=O the results were STAT3 act inactive, NF-kB expr up inactive, STAT1 activator inactive, STAT1 inh inactive, APP 5'UTR act inactive and STAT3 inh-1 inactive.
O=C(COc1ccc2ccccc2c1)Nc1ccncc1 was read as STAT3 act inactive, NF-kB expr up inactive, STAT1 activator inactive, STAT1 inh inactive, APP 5'UTR act inactive, STAT3 inh-1 45, STAT3 inh-2 44, NFkB inh STAT3ct inactive and STAT1 inh 2 inactive.
For CCOc1ccc(-c2ccc(SCC)nn2)cc1 the results were STAT3 act inactive, NF-kB expr up 5, STAT1 activator inactive, STAT1 inh inactive, APP 5'UTR act 167, STAT3 inh-1 72, STAT3 inh-2 inactive, NFkB inh STAT3ct inactive and STAT1 inh 2 inactive.
Screening CCCCC[n+]1cccc2c3ccccc3ccc21 returned STAT3 act inactive, NF-kB expr up inactive, STAT1 activator inactive, STAT1 inh inactive, APP 5'UTR act inactive, STAT3 inh-1 73, STAT3 inh-2 66, NFkB inh STAT3ct 21 and STAT1 inh 2 24.
`COc1cccc(OCCCOc2ccccc2C(C)C)c1` gave STAT3 act inactive, NF-kB expr up inactive, STAT1 activator inactive, STAT1 inh inactive, APP 5'UTR act inactive and STAT3 inh-1 inactive.
`COc1ccc(Cl)cc1NC(=O)COC(=O)/C=C/c1c(C)nn(C2CCS(=O)(=O)C2)c1Cl` (centres undefined) gave STAT3 act inactive, NF-kB expr up inactive, STAT1 activator inactive, STAT1 inh inactive, APP 5'UTR act inactive, STAT3 inh-1 46, STAT3 inh-2 inactive, NFkB inh STAT3ct inactive and STAT1 inh 2 inactive.
For O=C(OCC(=O)C12CC3CC(CC(C3)C1)C2)c1cccnc1Cl the results were STAT3 act inactive, NF-kB expr up inactive, STAT1 activator inactive, STAT1 inh inactive, APP 5'UTR act inactive and STAT3 inh-1 inactive.
Screening COc1ccc(OCCCCOc2ccccc2Cl)cc1 returned STAT3 act inactive, NF-kB expr up inactive, STAT1 activator inactive, STAT1 inh inactive, APP 5'UTR act inactive and STAT3 inh-1 inactive.
COc1ccc(NS(=O)(=O)c2ccc(NC(=O)c3ccc(N(C)S(C)(=O)=O)cc3)cc2)c(OC)c1 was read as STAT3 act inactive, NF-kB expr up inactive, STAT1 activator inactive, STAT1 inh inactive, APP 5'UTR act inactive, STAT3 inh-1 73, STAT3 inh-2 84, NFkB inh STAT3ct 26 and STAT1 inh 2 24.
For CS(=O)(=O)N(CC(=O)NCCSc1ccccn1)c1ccc(F)cc1 the results were STAT3 act inactive, NF-kB expr up inactive, STAT1 activator inactive, STAT1 inh inactive, APP 5'UTR act inactive and STAT3 inh-1 inactive.
COc1cc(S(=O)(=O)Nc2ccc3cn[nH]c3c2)ccc1Cl was read as STAT3 act inactive, NF-kB expr up inactive, STAT1 activator inactive, STAT1 inh inactive, APP 5'UTR act inactive and STAT3 inh-1 inactive.
For CCOC(=O)c1ccc(NC(=O)c2ccc(C)c(S(=O)(=O)N3CCOCC3)c2)cc1 the results were STAT3 act inactive, NF-kB expr up inactive, STAT1 activator inactive, STAT1 inh inactive, APP 5'UTR act inactive, STAT3 inh-1 72, STAT3 inh-2 69, NFkB inh STAT3ct 22 and STAT1 inh 2 inactive.
